Experimental data reported in ChEMBL document CHEMBL5244265 (Bioorg Med Chem, 2020).
Blank lines part the entries; values can stand above or below the compound they belong to.

What was measured:
[1] = Inhibition of Bacillus licheniformis Proteinase A using Z-GPR-AMC as substrate by fluorescence based analysis
Method in brief: (§1)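 Each enzyme was read as a time course of rising fluorescence from cleavage of its AMC-labelled peptide substrate. The initial linear slope (signal/min) was analysed. Non-human sources: chymotrypsin from bovine pancreas, proteinase A from B. licheniformis, proteinase K from T. album limber.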

Kallikrein-7 [2] = target: T1, Kallikrein-7 (Homo sapiens, UniProt P49862); assay: Inhibition of human recombinant kallikrein 7 (23 to 252 residues) using MCA-RPKPVE-Nval-WRK(Dnp)-NH2 as substrate by fluorescence based analysis
Method in brief: (§2)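 Fluorogenic assay with HNE (MeOSucAAPV-AMC substrate) or human KLK7 ([…] substrate). Test compounds ran as a 10-dose, 3-fold dilution series from 1 μM in duplicate, with controls tested in the same run. Activity was taken from the initial linear slope of the fluorescence increase over time. Results are mean of n = 2, expressed relative to 0.5% DMSO vehicle.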
Target sequence in this assay (P49862 whole entry, the tested form may be a part): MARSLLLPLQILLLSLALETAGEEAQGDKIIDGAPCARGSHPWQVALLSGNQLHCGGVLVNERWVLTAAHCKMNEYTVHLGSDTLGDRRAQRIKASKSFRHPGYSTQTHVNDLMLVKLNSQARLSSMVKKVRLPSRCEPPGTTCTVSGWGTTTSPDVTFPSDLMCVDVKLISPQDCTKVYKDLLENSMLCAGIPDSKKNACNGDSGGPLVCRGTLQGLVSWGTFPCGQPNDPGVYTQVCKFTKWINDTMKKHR

Kallikrein-7 [3] = target: T1, Kallikrein-7; assay: Inhibition of human recombinant kallikrein 7 (23 to 252 residues) using MCA-RPKPVE-Nval-WRK(Dnp)-NH2 as substrate by fluorescence based analysis relative to tutuilamide A; method in brief: as §2
Target sequence in this assay (P49862 30-253 limits assumed): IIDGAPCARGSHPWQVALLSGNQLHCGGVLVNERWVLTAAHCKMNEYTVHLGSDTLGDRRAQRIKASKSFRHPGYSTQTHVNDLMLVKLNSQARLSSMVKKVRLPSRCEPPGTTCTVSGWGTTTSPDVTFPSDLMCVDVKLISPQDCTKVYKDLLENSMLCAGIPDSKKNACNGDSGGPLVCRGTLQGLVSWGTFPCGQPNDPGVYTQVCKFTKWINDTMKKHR

[4] = target: T2, Neutrophil elastase (Homo sapiens) (UniProt P08246); assay: Inhibition of elastase in human neutrophil using N-(OMe-succinyl)-Ala-Ala-Pro-Val-p-nitroanilide as substrate preincubated with enzyme for 15 mins followed by substrate addition and measured every 30s for 30 mins by absorbance based analysis relative to tutuilamide A; details: time 45.0 min
T2 sequence (whole entry): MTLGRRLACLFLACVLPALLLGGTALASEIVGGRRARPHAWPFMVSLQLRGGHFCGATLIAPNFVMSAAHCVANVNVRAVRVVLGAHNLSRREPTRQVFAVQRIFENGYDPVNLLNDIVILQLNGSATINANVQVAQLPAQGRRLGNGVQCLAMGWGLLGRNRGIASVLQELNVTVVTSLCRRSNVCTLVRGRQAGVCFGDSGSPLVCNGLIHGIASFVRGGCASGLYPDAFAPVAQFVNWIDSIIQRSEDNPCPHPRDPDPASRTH
Method in brief: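 Human neutrophil elastase, from a 100 μg/mL enzyme stock in 0.1 M Tris–0.5 M NaCl (pH 7.5), was preincubated with compound at varying doses or DMSO vehicle for 15 min at room temperature in the same buffer. The p-nitroanilide substrate was added from a 2 mM stock, and A405 was read every 30 s for 30 min. Activity was taken as the initial slope, expressed as % of the uninhibited reaction, and IC50 came from dose-response.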

Kallikrein-7 [5] = target: T1, Kallikrein-7; assay: Inhibition of KLK7 (unknown origin); method in brief: as §2
Target sequence in this assay (P49862 whole entry, the tested form may be a part): as the sequence (P49862 whole entry, the tested form may be a part) above

Neutrophil elastase [6] = target: T3, Neutrophil elastase (Homo sapiens, UniProt P08246); assay: Inhibition of elastase in human neutrophil using N-(OMe-succinyl)-Ala-Ala-Pro-Val-p-nitroanilide as substrate preincubated with enzyme for 15 mins followed by substrate addition and measured every 30s for 30 mins by absorbance based analysis
T3 sequence (P08246 whole entry): T2 sequence (whole entry)
Method in brief: (§3)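 HNE stock at 100 μg/mL and substrate stock at 2 mM, both in 0.1 M Tris–0.5 M NaCl pH 7.5. Compound or DMSO was preincubated with enzyme in the same buffer for 15 min at room temperature, then substrate was added. A405 was read every 30 s for 30 min. Activity was taken from the initial slope as a percentage of the uninhibited reaction.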

[7] = target: T2, Neutrophil elastase (Homo sapiens); assay: Inhibition of elastase in human neutrophil using MeOSuc-AAPV-AMC as substrate by fluorescence based analysis relative to sivelestat; type: cell-based; method in brief: as §2
[8] = target: T2, Neutrophil elastase (Homo sapiens); assay: Inhibition of elastase in human neutrophil using N-(OMe-succinyl)-Ala-Ala-Pro-Val-p-nitroanilide as substrate preincubated with enzyme for 15 mins followed by substrate addition and measured every 30s for 30 mins by absorbance based analysis relative to symplostatin 5; details: time 45.0 min; method in brief: as §3
[9] = target: T2, Neutrophil elastase (Homo sapiens); assay: Inhibition of elastase in human neutrophil using N-(OMe-succinyl)-Ala-Ala-Pro-Val-p-nitroanilide as substrate preincubated with enzyme for 15 mins followed by substrate addition and measured every 30s for 30 mins by absorbance based analysis relative to sivelestat; details: time 45.0 min; method in brief: as §3
[10] = Inhibition of chymotrypsin in bovine pancreas using Suc-AAPF-AMC as substrate by fluorescence based analysis; type: tissue-based, Bos taurus; method in brief: as §1
[11] = Inhibition of Tritirachium album limber Proteinase K using H-D-CHA -Ala-Arg-AMC.2AcOH as substrate by fluorescence based analysis; parameters: species or system Parengyodontium album; method in brief: as §1
Bacillus licheniformis = assay: Inhibition of Bacillus licheniformis Proteinase A using Z-GPR-AMC as substrate by fluorescence based analysis relative to leupeptin; method in brief: as §1
Parengyodontium album = assay: Inhibition of Tritirachium album limber Proteinase K using H-D-CHA -Ala-Arg-AMC.2AcOH as substrate by fluorescence based analysis relative to proteinase K inhibitor; method in brief: as §1
Neutrophil elastase [12] = target: T3, Neutrophil elastase; assay: Inhibition of elastase in human neutrophil using MeOSuc-AAPV-AMC as substrate by fluorescence based analysis; type: cell-based; method in brief: as §2
[13] = Inhibition of porcine pancreatic elastase; parameters: species or system Sus scrofa
Kallikrein-7 [14] = target: T1, Kallikrein-7; assay: Inhibition of human recombinant kallikrein 7 (23 to 252 residues) using MCA-RPKPVE-Nval-WRK(Dnp)-NH2 as substrate by fluorescence based analysis relative to gabexate mesylate; method in brief: as §2
Target sequence in this assay (P49862 30-253 limits assumed): as the sequence (P49862 30-253 limits assumed) above

[15] = Selectivity ratio of IC50 for chymotrypsin in bovine pancreas to IC50 for human neutrophil elastase

Compound: CC(=O)N[C@@H](CC(C)C)C(=O)N[C@@H](CC(C)C)C(=O)N[C@H](C=O)CCCNC(=N)N [LEUPEPTIN]
IC50 [1]: 129000 nM

Compound: C/C=C1\NC(=O)[C@@H](NC(=O)[C@H](CCC(N)=O)NC(=O)CCCCC)[C@@H](C)OC(=O)[C@H](C(C)C)NC(=O)[C@H](Cc2ccc(O)cc2)N(C)C(=O)[C@H](Cc2ccccc2)N2C(=O)[C@H](CC[C@H]2O)NC1=O [LYNGBYASTATIN 7]
IC50 (Kallikrein-7 [2]): 3.1 nM
fold change (FC) (Kallikrein-7 [3]): 1.6
fold change (FC) [4]: 1.5

IC50 (Kallikrein-7 [2]): 28400 nM
Compound: CCOC(=O)c1ccc(OC(=O)CCCCCNC(=N)N)cc1

IC50 (Kallikrein-7 [5]): 0.2 nM
Compound: CC[C@H](C)[C@@H]1NC(=O)[C@H](Cc2ccc(OCc3ccn(C)n3)cc2)N(C)C(=O)[C@H]([C@@H](C)CC)N2C(=O)[C@H](CC[C@H]2O)NC(=O)[C@H](CC(C)C)NC(=O)[C@@H](NC(=O)[C@H](CCC(N)=O)NC(=O)C(C)C)[C@@H](C)OC1=O

Compound: CC[C@@H](C)[C@H]1C(=O)N(C)[C@@H](Cc2ccc(O)cc2)C(=O)N[C@H]([C@H](C)CC)C(=O)O[C@H](C)[C@H](NC(=O)[C@H](CCC(N)=O)NC(=O)C(C)C)C(=O)N[C@@H](CC(C)C)C(=O)N[C@H]2CC[C@@H](O)N1C2=O
IC50 (Kallikrein-7 [5]): 1 nM

Compound: C/C=C1\NC(=O)[C@@H](NC(=O)[C@@H](NC(=O)[C@H](C)NC(=O)C/C(C)=C/Cl)[C@@H](C)CC)[C@@H](C)OC(=O)[C@H](C(C)C)NC(=O)[C@H](Cc2ccc(O)cc2)N(C)C(=O)[C@H](Cc2ccccc2)N2C(=O)[C@H](CC[C@H]2O)NC1=O
IC50 (Neutrophil elastase [6]): 44 nM
fold change (FC) [7]: 5
fold change (FC) [8]: 2.1
IC50 (Kallikrein-7 [2]): 5 nM
fold change (FC) [9]: 2.9
IC50 [10]: 97.4 nM
IC50 [1]: 31.3 nM
IC50 [11]: 12.3 nM
fold change (FC) (Bacillus licheniformis): 4000
fold change (FC) (Parengyodontium album): 15
IC50 (Neutrophil elastase [12]): 0.73 nM
IC50 [13]: 1.2 nM
fold change (FC) (Kallikrein-7 [14]): 5680
Ratio IC50 [15]: 100
